Laboratory results from ChEMBL document CHEMBL4400523, “Synthesis of novel pyrido[1,2-c]pyrimidine derivatives with rigidized tryptamine moiety as potential SSRI and 5-HT1A receptor ligands” (Eur J Med Chem, 2019).

How the values were obtained:
[1] = biological target: T1, 5-hydroxytryptamine receptor 1A (Homo sapiens, UniProt P08908); test: Displacement of [3H]-8-OH-DPAT from recombinant human 5HT1A receptor expressed in CHO cell membranes measured after 60 mins by microbeta scintillation counting analysis
T1 sequence (P08908 whole entry): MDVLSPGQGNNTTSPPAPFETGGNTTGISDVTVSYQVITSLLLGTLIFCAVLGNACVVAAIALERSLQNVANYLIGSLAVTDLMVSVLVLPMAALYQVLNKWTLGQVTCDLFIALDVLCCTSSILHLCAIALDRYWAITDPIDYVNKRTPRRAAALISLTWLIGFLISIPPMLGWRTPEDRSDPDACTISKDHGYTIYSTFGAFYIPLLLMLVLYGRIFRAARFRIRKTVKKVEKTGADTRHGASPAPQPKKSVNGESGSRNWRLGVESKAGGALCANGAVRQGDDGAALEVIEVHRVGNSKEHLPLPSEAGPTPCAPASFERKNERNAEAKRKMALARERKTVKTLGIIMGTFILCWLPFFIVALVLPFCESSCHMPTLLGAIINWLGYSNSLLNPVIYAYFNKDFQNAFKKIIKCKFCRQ

[2] = biological target: Sodium-dependent serotonin transporter (Rattus norvegicus, UniProt P31652); test: Displacement of [3H]-citalopram from SERT in rat cortex tissue measured after 60 mins by microbeta scintillation counting analysis
Outline: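 Rat cortex tissue suspension with 1.0 nM [3H]-citalopram in 50 mM Tris pH 7.7, 150 mM NaCl, 5 mM KCl. Incubated 60 min at 24 °C, in duplicate. GF/B filtration, scintillation counting. One-site fit, Ki via Cheng–Prusoff with in-house Kd.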

Sodium-dependent serotonin transporter, sequence (P31652 whole entry): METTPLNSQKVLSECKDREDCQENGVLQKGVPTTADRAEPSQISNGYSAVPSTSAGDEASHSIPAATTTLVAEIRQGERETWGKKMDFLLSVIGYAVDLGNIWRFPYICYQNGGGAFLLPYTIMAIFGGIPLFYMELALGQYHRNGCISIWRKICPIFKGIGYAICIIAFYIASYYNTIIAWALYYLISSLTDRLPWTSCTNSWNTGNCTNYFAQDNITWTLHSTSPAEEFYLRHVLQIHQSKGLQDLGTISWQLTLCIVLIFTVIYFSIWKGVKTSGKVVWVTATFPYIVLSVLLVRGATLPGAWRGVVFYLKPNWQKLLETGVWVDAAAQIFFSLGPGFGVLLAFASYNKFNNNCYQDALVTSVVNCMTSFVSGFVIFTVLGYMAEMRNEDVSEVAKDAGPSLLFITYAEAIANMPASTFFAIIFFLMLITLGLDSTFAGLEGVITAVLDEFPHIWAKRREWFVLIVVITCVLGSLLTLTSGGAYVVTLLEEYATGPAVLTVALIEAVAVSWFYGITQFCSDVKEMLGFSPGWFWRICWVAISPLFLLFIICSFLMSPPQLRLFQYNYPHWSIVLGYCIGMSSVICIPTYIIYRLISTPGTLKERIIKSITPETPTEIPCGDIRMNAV

Structure (SMILES)	Ki [1] [nM]	Ki [2] [nM]
COc1ccc2[nH]cc(C3CCCN(CCCCn4c(=O)c(-c5ccccc5OC)c5ccccn5c4=O)C3)c2c1 (stereo unspecified)	69	386
Cc1ccc(-c2c(=O)n(CCCCN3CCCC(c4c[nH]c5ccc(F)cc45)C3)c(=O)n3ccccc23)cc1 (stereo unspecified)	136	135
O=c1c(-c2ccccc2F)c2ccccn2c(=O)n1CCCCN1CCCC(c2c[nH]c3ccc(F)cc23)C1 (stereo unspecified)	218	115
O=c1c(-c2ccccc2)c2ccccn2c(=O)n1CCCCN1CCCC(c2c[nH]c3ccc(F)cc23)C1 (stereo unspecified)	209	8
COc1ccccc1-c1c(=O)n(CCCCN2CCCC(c3c[nH]c4ccc(F)cc34)C2)c(=O)n2ccccc12 (stereo unspecified)	80	118
COc1ccc2[nH]cc(C3CCCN(CCCCn4c(=O)c(-c5ccc(F)cc5)c5ccccn5c4=O)C3)c2c1 (stereo unspecified)	281	192
O=c1c(-c2ccccc2Cl)c2ccccn2c(=O)n1CCCCN1CCCC(c2c[nH]c3ccc(F)cc23)C1 (stereo unspecified)	378	255
COc1ccc2[nH]cc(C3CCCN(CCCCn4c(=O)c(-c5ccccc5C)c5ccccn5c4=O)C3)c2c1 (stereo unspecified)	476	87
O=c1c(-c2ccc(F)cc2)c2ccccn2c(=O)n1CCCCN1CCCC(c2c[nH]c3ccc(F)cc23)C1 (stereo unspecified)	147	30
Cc1ccc(-c2c(=O)n(CCCCN3CCCC(c4c[nH]c5ccccc45)C3)c(=O)n3ccccc23)cc1 (stereo unspecified)	63	207
COc1ccc2[nH]cc(C3CCCN(CCCCn4c(=O)c(-c5ccccc5)c5ccccn5c4=O)C3)c2c1 (stereo unspecified)	261	248
Cc1ccccc1-c1c(=O)n(CCCCN2CCCC(c3c[nH]c4ccccc34)C2)c(=O)n2ccccc12 (stereo unspecified)	102	76
COc1ccc2[nH]cc(C3CCCN(CCCCn4c(=O)c(-c5ccccc5Cl)c5ccccn5c4=O)C3)c2c1 (stereo unspecified)	176	459
COc1ccc2[nH]cc(C3CCCN(CCCCn4c(=O)c(-c5ccc(Cl)cc5)c5ccccn5c4=O)C3)c2c1 (stereo unspecified)	257	490
O=c1c(-c2ccc(Cl)cc2)c2ccccn2c(=O)n1CCCCN1CCCC(c2c[nH]c3ccccc23)C1 (stereo unspecified)	294	82
COc1ccccc1-c1c(=O)n(CCCCN2CCCC(c3c[nH]c4ccccc34)C2)c(=O)n2ccccc12 (stereo unspecified)	132	411
COc1ccc(-c2c(=O)n(CCCCN3CCCC(c4c[nH]c5ccc(F)cc45)C3)c(=O)n3ccccc23)cc1 (stereo unspecified)	140	27
Cc1ccccc1-c1c(=O)n(CCCCN2CCCC(c3c[nH]c4ccc(F)cc34)C2)c(=O)n2ccccc12 (stereo unspecified)	376	338
COc1ccc2[nH]cc(C3CCCN(CCCCn4c(=O)c(-c5ccc(C)cc5)c5ccccn5c4=O)C3)c2c1 (stereo unspecified)	333	173
O=c1c(-c2ccc(Cl)cc2)c2ccccn2c(=O)n1CCCCN1CCCC(c2c[nH]c3ccc(F)cc23)C1 (stereo unspecified)	155	86
COc1ccc2[nH]cc(C3CCCN(CCCCn4c(=O)c(-c5ccccc5F)c5ccccn5c4=O)C3)c2c1 (stereo unspecified)	130	1670
O=c1c(-c2ccccc2F)c2ccccn2c(=O)n1CCCCN1CCCC(c2c[nH]c3ccccc23)C1 (stereo unspecified)	53	240
O=c1c(-c2ccccc2Cl)c2ccccn2c(=O)n1CCCCN1CCCC(c2c[nH]c3ccccc23)C1 (stereo unspecified)	50	103
